According to ChEMBL document CHEMBL1131196, “Design and synthesis of hydrazinopeptides and their evaluation as human leukocyte elastase inhibitors” (J Med Chem, 1998):
Numbered stars: 1 amine (or outer) side, 2 acyl side, 3 side chain; on linkers, the order of the positions; unused ones are H or OH. Square brackets hold non-standard residues; d marks the D form. Peptide text beside a SMILES is read from it. * marks the point of attachment. X1 = O=C([C@H]1CCCN1N[*:1])[*:2]; Cbz = O=C(OCc1ccccc1)*; NHiPr = CC(C)N*

T1: Neutrophil elastase (Homo sapiens) (UniProt P08246)
T1 sequence (whole entry): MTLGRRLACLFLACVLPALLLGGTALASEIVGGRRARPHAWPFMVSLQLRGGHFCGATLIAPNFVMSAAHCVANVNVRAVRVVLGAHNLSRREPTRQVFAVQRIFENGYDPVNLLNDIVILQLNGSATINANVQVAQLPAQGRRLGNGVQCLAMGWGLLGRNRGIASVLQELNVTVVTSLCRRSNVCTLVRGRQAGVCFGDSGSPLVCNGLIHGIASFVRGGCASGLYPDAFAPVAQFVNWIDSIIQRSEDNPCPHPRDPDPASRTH

T2: Neutrophil elastase (Homo sapiens, UniProt P08246)
T2 sequence (P08246 whole entry): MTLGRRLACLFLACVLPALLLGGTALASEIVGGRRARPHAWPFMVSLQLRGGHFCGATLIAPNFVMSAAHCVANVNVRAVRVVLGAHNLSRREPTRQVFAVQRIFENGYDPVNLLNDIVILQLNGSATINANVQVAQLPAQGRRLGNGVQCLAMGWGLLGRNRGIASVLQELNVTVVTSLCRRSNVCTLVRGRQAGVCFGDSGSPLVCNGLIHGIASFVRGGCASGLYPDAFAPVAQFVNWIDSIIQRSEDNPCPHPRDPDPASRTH

B1: Neutrophil elastase (Homo sapiens), P08246 (protein)
chain: MTLGRRLACLFLACVLPALLLGGTALASEIVGGRRARPHAWPFMVSLQLRGGHFCGATLIAPNFVMSAAHCVANVNVRAVRVVLGAHNLSRREPTRQVFAVQRIFENGYDPVNLLNDIVILQLNGSATINANVQVAQLPAQGRRLGNGVQCLAMGWGLLGRNRGIASVLQELNVTVVTSLCRRSNVCTLVRGRQAGVCFGDSGSPLVCNGLIHGIASFVRGGCASGLYPDAFAPVAQFVNWIDSIIQRSEDNPCPHPRDPDPASRTH

What was measured:
[1] = target: T1, Neutrophil elastase (Homo sapiens); assay: (§1) Kinetic parameter was calculated by Michaelis equation catalyzed by Leukocyte elastase at 25 degree C and pH 8.
Procedure, shortened: (§2)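 HLE at 200 nM, in 0.05 M Hepes pH 8.0 with 10% v/v DMSO and no NaCl, at 25 °C. Hydrolysis was read either by absorbance at 250 nm (substrate 5–50 µM) or by C8 reverse-phase HPLC (substrate 5–20 µM). For HPLC, products at 2–5 min were quantified against a Z-Ala-Ala-Pro-Val calibration. kcat and Km came from least-squares Michaelis fits. For HPLC, kcat/Km came from the linearized rate below Km.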

[2] = The catalytic efficiency is the ratio of kcat to that of Km.; procedure, shortened: as §2
Pancreatic elastase = Pancreatic elastase (Sus scrofa, UniProt P08419+P00772); assay: Inhibition constant of compound measured toward porcine Pancreatic elastase at pH 8 and 25 degree C.; format: protein assay
Procedure, shortened: (§3)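 Chromogenic p-nitroanilide substrates, with MeO-Suc-Ala-Ala-Pro-Val-pNA for HLE. Enzymes were HLE 20 nM or PPE 22 nM, with inhibitors at 25–300 µM. Assays ran in 0.05 M Hepes pH 8.0 with 10% v/v DMSO at 25 °C, monitoring p-nitroaniline release continuously at 405 nm. Initial rates were fit to competitive inhibition. Ki came from a linear plot of Km(app)/Vm vs [I]; reversibility was checked by buffer exchange.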

Neutrophil elastase = target: T2, Neutrophil elastase; assay: Inhibition constant of compound measured toward human leukocyte elastase (HLE) at pH 8 and 25 degree C.; procedure, shortened: as §3
[3] = substrate: CC(C)NC(=O)[C@H](C)NC(=O)[C@H](C)NC(=O)[C@@H](NC(=O)[C@H]1CCCN1C(=O)[C@H](C)NC(=O)[C@H](C)NC(=O)OCc1ccccc1)C(C)C; assay: as §1; procedure, shortened: as §2
[4] = substrate: CC(C)NC(=O)[C@H](C)NC(=O)[C@H](C)NNC(=O)[C@@H](NC(=O)[C@H]1CCCN1C(=O)[C@H](C)NC(=O)[C@H](C)NC(=O)OCc1ccccc1)C(C)C; assay: as §1; procedure, shortened: as §2

Row | Molecule | k cat [1] | k cat/Km [2] | Ki (Pancreatic elastase) | Ki (Neutrophil elastase) | also measured
1 | CC(C)NC(=O)[C@H](C)NC(=O)[C@H](C)NC(=O)[C@@H](NC(=O)[C@H]1CCCN1C(=O)[C@H](C)NC(=O)[C@H](C)NC(=O)OCc1ccccc1)C(C)C | 0.88 s⁻¹ | 6780 M⁻¹ s⁻¹ |  |  | 
2 | CC(C)NC(=O)[C@H](C)NC(=O)[C@H](C)NC(=O)[C@@H](NNC(=O)[C@H]1CCCN1C(=O)[C@H](C)NC(=O)[C@H](C)NC(=O)OCc1ccccc1)C(C)C |  |  | 397 µM | 595 µM | 
3 | CC(C)NC(=O)[C@H](C)NC(=O)[C@H](C)NNC(=O)[C@@H](NC(=O)[C@H]1CCCN1C(=O)[C@H](C)NC(=O)[C@H](C)NC(=O)OCc1ccccc1)C(C)C | 2.24 s⁻¹ | 3150 M⁻¹ s⁻¹ |  |  | 
4 | CC(C)NC(=O)[C@H](C)NC(=O)[C@H](C)NC(=O)[C@@H](NC(=O)[C@H]1CCCN1NC(=O)[C@H](C)NC(=O)[C@H](C)NC(=O)OCc1ccccc1)C(C)C (Cbz-AA[X1]VAA-NHiPr) |  |  | 146 µM | 65 µM | 
5 | B1 |  |  |  |  | Km [3]: 131 µM; Km [4]: 712 µM
